Here are results for 2 compounds from ChEMBL document CHEMBL2417386, “Novel conjugated quinoline-indoles compromise Plasmodium falciparum mitochondrial function and show promising antimalarial activity” (J Med Chem, 2013).

Data set [1] has as its system Plasmodium falciparum. Nature of the data set: Gametocytocidal activity against synchronous stage 1 to 3 of transgenic Plasmodium falciparum NF54 gametocyte harboring pfs16 promoter assessed as parasite viability after 72 hrs by luciferase reporter gene assay. The class given is functional, organism-based. Conditions: NF54, 72 h.
The test system of data set [2] is Plasmodium falciparum. Nature of the data set: Antimalarial activity against mid to late trophozoite stage of Plasmodium falciparum 3D7 infected in RBC assessed as abnormal mitochondria at 0.6 uM after 0.5 hrs by MitoTracker Red CMXRos-based fluorescence microscopic analysis relative to untreated control. The class given is functional.
Data set [3] can be described thus: Selectivity index, ratio of IC50 for HEK293 cells to IC50 for Plasmodium falciparum 3D7 after 72 hrs. The class given is toxicity, cell-based. The note with it: human, read-out: Ratio IC50. Summed up: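 Parasite (3D7) viability assay and HEK293 viability assay, each with a 72 h exposure. Index taken as the ratio of the IC50 values, HEK293 over 3D7.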
For data set [4], the system named is Plasmodium falciparum. As to the kind of experiment: Antimalarial activity against mid to late trophozoite stage of Plasmodium falciparum 3D7 infected in RBC assessed as abnormal mitochondria at 3 uM after 0.5 hrs by MitoTracker Red CMXRos-based fluorescence microscopic analysis relative to untreated control. In kind it is functional.
Data set [5] has as its system Plasmodium falciparum. Nature of the data set: Antimalarial activity against Plasmodium falciparum 3D7 infected in RBC assessed as growth inhibition after 48 hrs by SYBR Green-I fluorescence assay. The note with it: 3D7, 48 h. In kind it is functional, organism-based. In a few lines: (§1)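 Parasite-infected red cells exposed to compound for 48 h; growth read by SYBR Green-I fluorescence; IC50 derived. Where a ± is given, it is the standard deviation of three individual experiments.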

In data set [6] the test system is Plasmodium falciparum. Nature of the data set: Antimalarial activity against mid to late trophozoite stage of Plasmodium falciparum 3D7 infected in RBC assessed as abnormal mitochondria at 15 uM after 0.5 hrs by MitoTracker Red CMXRos-based fluorescence microscopic analysis relative to untreated control. The class given is functional.
Data set [7] relates to Plasmodium falciparum. Nature of the data set: Antimalarial activity against mid to late trophozoite stage of Plasmodium falciparum 3D7 infected in RBC assessed as nonviable parasite at 0.6 uM after 0.5 hrs by SYTO 61 staining-based flow cytometric analysis relative to untreated control. The class given is functional.
Data set [8] is described as follows: Inhibition of beta-hematin formation after 24 hrs by spectrophotometric analysis in presence of nonidet P40. In kind it is functional.
Data set [9] can be described thus: Dissociation constant, pKa of the compound at 50 uM by spectrophotometric analysis. In kind it is physicochemical.
In data set [10] the test system is Plasmodium falciparum. Nature of the data set: Gametocytocidal activity against synchronous stage 4 to 5 of transgenic Plasmodium falciparum NF54 gametocyte harboring pfs16 promoter assessed as parasite viability after 72 hrs by MitoTracker Red CMXRos-based assay. In kind it is functional, organism-based. Conditions: NF54, 72 h.
For data set [11], the system named is Plasmodium falciparum. Nature of the data set: Antimalarial activity against Plasmodium falciparum K1 infected in RBC assessed as growth inhibition after 48 hrs by SYBR Green-I fluorescence assay. The note with it: K1, 48 h. In kind it is functional, organism-based. Summed up:
as §1

In data set [12] the test system is Plasmodium falciparum. Nature of the data set: Antimalarial activity against mid to late trophozoite stage of Plasmodium falciparum 3D7 infected in RBC assessed as nonviable parasite at 3 uM after 0.5 hrs by SYTO 61 staining-based flow cytometric analysis relative to untreated control. The class given is functional.
Data set [13] concerns Plasmodium falciparum. Nature of the data set: Antimalarial activity against mid to late trophozoite stage of Plasmodium falciparum 3D7 infected in RBC assessed as nonviable parasite at 15 uM after 0.5 hrs by SYTO 61 staining-based flow cytometric analysis relative to untreated control. In kind it is functional.
For data set [14], the system named is Plasmodium falciparum. Nature of the data set: Gametocytocidal activity against synchronous stage 4 to 5 of transgenic Plasmodium falciparum NF54 gametocyte harboring pfs16 promoter assessed as inhibition of parasite viability at 60 uM after 72 hrs by MitoTracker Red CMXRos-based assay relative to control. The class given is functional. The note with it: NF54, 72 h.

Data set [15] has as its system Plasmodium falciparum. Nature of the data set: Antimalarial activity against mid to late trophozoite stage of Plasmodium falciparum 3D7 infected in RBC assessed as nonviable parasite at 0.005 uM after 0.5 hrs by SYTO 61 staining-based flow cytometric analysis relative to untreated control. In kind it is functional.
Data set [16] has as its system Plasmodium falciparum. Nature of the data set: Antimalarial activity against mid to late trophozoite stage of Plasmodium falciparum 3D7 infected in RBC assessed as nonviable parasite at 200 uM after 0.5 hrs by SYTO 61 staining-based flow cytometric analysis relative to untreated control. The class given is functional.
Data set [17] relates to Plasmodium falciparum. As to the kind of experiment: Antimalarial activity against mid to late trophozoite stage of Plasmodium falciparum 3D7 infected in RBC assessed as abnormal mitochondria at 1000 uM after 0.5 hrs by MitoTracker Red CMXRos-based fluorescence microscopic analysis relative to untreated control. In kind it is functional.
The test system of data set [18] is Plasmodium falciparum. Nature of the data set: Antimalarial activity against mid to late trophozoite stage of Plasmodium falciparum 3D7 infected in RBC assessed as abnormal mitochondria at 40 uM after 0.5 hrs by MitoTracker Red CMXRos-based fluorescence microscopic analysis relative to untreated control. In kind it is functional.
Data set [19] concerns Plasmodium falciparum. As to the kind of experiment: Antimalarial activity against mid to late trophozoite stage of Plasmodium falciparum 3D7 infected in RBC assessed as nonviable parasite at 1000 uM after 0.5 hrs by SYTO 61 staining-based flow cytometric analysis relative to untreated control. In kind it is functional.
Data set [20] has as its system Plasmodium falciparum. As to the kind of experiment: Antimalarial activity against mid to late trophozoite stage of Plasmodium falciparum 3D7 infected in RBC assessed as abnormal mitochondria at 0.005 uM after 0.5 hrs by MitoTracker Red CMXRos-based fluorescence microscopic analysis relative to untreated control. In kind it is functional.
Data set [21] has as its system Plasmodium falciparum. Nature of the data set: Antimalarial activity against mid to late trophozoite stage of Plasmodium falciparum 3D7 infected in RBC assessed as nonviable parasite at 40 uM after 0.5 hrs by SYTO 61 staining-based flow cytometric analysis relative to untreated control. The class given is functional.
Data set [22] concerns Plasmodium falciparum. Nature of the data set: Antimalarial activity against mid to late trophozoite stage of Plasmodium falciparum 3D7 infected in RBC assessed as abnormal mitochondria at 200 uM after 0.5 hrs by MitoTracker Red CMXRos-based fluorescence microscopic analysis relative to untreated control. In kind it is functional.

On to `Nc1cc(/C=C/c2c[nH]c3ccccc23)nc2ccccc12`, for which the IC50 in the data set on Plasmodium falciparum [1] is 0.37 µM; with Plasmodium falciparum [5], 0.2 µM; in [8], > 4000 µM; in the data set with Plasmodium falciparum [10], 1.4 µM; with Plasmodium falciparum [11], 0.39 µM. The Activity in the data set on Plasmodium falciparum [2] is listed as 27%; in the data set with Plasmodium falciparum [4], 66%; in the data set on Plasmodium falciparum [6], 93%; with Plasmodium falciparum [7], 46%; in the data set with Plasmodium falciparum [12], 77%; in the data set on Plasmodium falciparum [13], 88%. In addition, the selectivity ratio at 72 h in data set [3] worked out at 79. In data set [9], this compound had a pKa at 50 µM of 9.5.
Take `CCN(CC)CCCC(C)Nc1ccnc2cc(Cl)ccc12` (stereo not drawn) [CHLOROQUINE]: the inhibition at 60 µM with Plasmodium falciparum [14] was determined as 100%. Besides, the IC50 in data set [8] was 30 µM. Moreover, the Activity amounted to 84% in the data set on Plasmodium falciparum [15]; 36% in the data set with Plasmodium falciparum [16]; 8% with Plasmodium falciparum [17]; 0% in the data set on Plasmodium falciparum [18]; 85% in the data set with Plasmodium falciparum [19]; 12% in the data set on Plasmodium falciparum [20]. Further, the results for the Activity in the data set on Plasmodium falciparum [21] and in the data set with Plasmodium falciparum [22] were 23% and 5%, respectively.
